Screening results deposited in PubChem by The Scripps Research Institute Molecular Screening Center.
Tb MetRS inh = Trypanosoma brucei MetRS inhibition; purified T. brucei MetRS, ATP depletion, Kinase-Glo luminescence; inhibition, % at 11.9 µM; 360,000 tested, 0.4% active; AID 624268;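 active = inhibition above a per-plate cutoff of the control wells' mean inhibition plus 3 SD, cut at about 5.5% in these data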;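 also: 0% = DMSO wells median and 100% = median of wells with control inhibitor compound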
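Assay system: T. brucei methionyl-tRNA synthetase, purified | Medium: HEPES buffer with MgCl2, KCl, DTT, spermine, BSA, pyrophosphatase | Compound: 11.9 µM single point | Incubation: 15 min enzyme-compound preincubation, 2 h reaction, 10 min detection, 25 °C | Measured by: Kinase-Glo luciferase luminescence reporting remaining unconsumed ATP | Measure: % inhibition normalized to control-well medians | Replication: Singlicate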
ADAM17 inh = inhibits human ADAM17; inhibition, % at 6.95 µM; P78536; 370,000 tested, 0.83% active; recombinant ADAM17, EDANS/DABCYL FRET peptide cleavage;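 active = inhibition above the mean of compounds lying between control limits plus 3 SD, set per campaign, cut at about 8.5% in these data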;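 also: 0% = DMSO-only wells as the low control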
PLC-gamma1 inh = inhibitors of human phospholipase C gamma1 | P19174 | purified PLC-gamma1, fluorogenic substrate, fluorescence | inhibition, % at 12.2 µM | 370,000 tested, 0.84% active | AID 720700; in the data active = inhibition above about 9.5%
PLC-beta3 inh = blocks human PLC-beta3 enzyme activity; Purified PLC-beta3, fluorogenic substrate, fluorescence; inhibition, % at 12.2 µM; 370,000 tested, 0.18% active; AID 720704; in the data active = inhibition above about 11%;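 also: 0% = median of compound wells on plate and 100% = full blocker control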
ADAM10 inh = inhibits human ADAM10 | inhibition, % at 7 µM | 370,000 tested, 0.62% active | recombinant ADAM10, EDANS/DABCYL FRET peptide cleavage, 3 h;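 active = inhibition above a per-campaign cutoff equal to the mean of compounds falling between control-based bounds plus 3 SD, cut at about 20% in these data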;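 also: 0% = DMSO wells while the 100% control is not disclosed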
Target sequence (O14672 214-748 limits assumed): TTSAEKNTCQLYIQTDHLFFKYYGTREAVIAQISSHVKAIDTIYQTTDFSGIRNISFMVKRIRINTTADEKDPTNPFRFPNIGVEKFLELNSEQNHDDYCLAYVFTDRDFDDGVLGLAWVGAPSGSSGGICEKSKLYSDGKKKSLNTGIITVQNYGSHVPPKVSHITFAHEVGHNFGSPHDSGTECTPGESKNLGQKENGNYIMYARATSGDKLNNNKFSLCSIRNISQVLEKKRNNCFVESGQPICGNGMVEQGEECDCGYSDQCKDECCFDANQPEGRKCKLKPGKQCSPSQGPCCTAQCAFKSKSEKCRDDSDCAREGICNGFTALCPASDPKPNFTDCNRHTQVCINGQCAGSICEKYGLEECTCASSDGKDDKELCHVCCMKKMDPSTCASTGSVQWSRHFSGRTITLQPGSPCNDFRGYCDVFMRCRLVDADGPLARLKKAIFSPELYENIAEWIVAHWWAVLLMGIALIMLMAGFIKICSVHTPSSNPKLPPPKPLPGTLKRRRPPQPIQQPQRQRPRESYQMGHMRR
ADAM10 ctr = counter-screen for ADAM17 exosite inhibitors: inhibitors of human ADAM10. shares compounds with ADAM17 inh. inhibition, % at 6.95 µM. 2,900 tested, 47% active. AID 743256. recombinant ADAM10, EDANS/DABCYL FRET peptide cleavage, 3 h;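 active = mean inhibition over the triplicate runs exceeds the activity threshold set in the earlier primary screen, cut at about 20% in these data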;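 also: 0% = DMSO wells and 100% = marimastat wells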
ADAM17 confirm = human ADAM17 inhibition, confirmation; shares compounds with ADAM17 inh; recombinant ADAM17, EDANS/DABCYL QFRET peptide cleavage; inhibition, % at 6.95 µM; 2,900 tested, 65% active; AID 743257;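 active = mean inhibition across replicates above the hit cutoff set in the primary screen, cut at about 8.5% in these data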;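 also: 0% = DMSO wells and 100% = marimastat wells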
Starred values were filed as active, the others as inactive; i = inactive; nt = no result shown. Only some compounds are listed: those with a hit (about 2.3% of all), similar ones and a draw of the others.

SMILES | Tb MetRS inh | ADAM17 inh | PLC-gamma1 inh | PLC-beta3 inh | ADAM10 inh | ADAM10 ctr | ADAM17 confirm
COc1ccc([C@H]2C[C@H](O)[C@@H](n3cc(-c4ccc(F)cc4)nn3)CN2C(=O)C2CCCCC2)cc1 | -2 | 1 | 4 | 8 | 8 | nt | nt
O=C(Nc1nc2ncccn2c1-c1ccccc1)c1ccccc1 | nt | -52 | -164 | -213 | -162 | nt | nt
Cc1cccc(N2CCN(S(=O)(=O)c3ccc4c(c3)C(C)(C)C(=O)N4C)CC2)c1C | 0 | 8.8* | 6 | -2 | 20 | 3 | 8
O=C(CSc1nnc(-c2ccccc2)n1-c1ccccc1)NN=C/C=C\c1ccccc1[N+](=O)[O-] | nt | 8.8* | 8 | 4 | 14 | 30* | 16*
C[C@@H](NC(=O)c1[nH]cnc1C(=O)Nc1cccc(Cl)c1)c1ccccc1 | 0 | -1 | 4 | 1 | -3 | nt | nt
O=C(Cn1nnc2ccccc21)NNC(=S)NC1CCCCC1 | 2 | -3 | 2 | -5 | 9 | nt | nt
O=C(C1=C[C@@H](c2ccc(Br)cc2)C[C@@H](OCCCCO)O1)N1CCN(Cc2ccccc2)CC1 | 0 | 8.8* | 8 | -4 | 8 | 14 | 7
CC(=O)c1ccccc1C(=O)N1CCCC(C(=O)c2ccc(C(F)(F)F)cc2)C1 (stereo unspecified) | 0 | 0 | -1 | 4 | -3 | nt | nt
Cc1ccc(Nc2nc3ccccc3s2)c(C)c1 | 0 | 9.0* | 7 | 3 | 14 | 26* | 17*
O=C(Nc1cccc(C(F)(F)F)c1)NC1CCCCC1 | 0 | 4 | 4 | 6 | 5 | nt | nt
CC(C)NC(=O)c1ccccc1NS(=O)(=O)c1ccc(Br)s1 | 0 | -3 | -1 | -4 | 3 | nt | nt
CCN(CC)C(=O)CN(c1cc2c(cc1OC)oc1ccccc12)S(=O)(=O)c1ccc(C)cc1 | -1 | 16* | 6 | 4 | 19 | 0 | 8
Cc1ccccc1-c1cc2nc(Oc3cccc4ccccc34)n(C)c(=O)c2s1 | 0 | 9.2* | 7 | -1 | 1 | 15 | 9.5*
O=C(Cc1ccc(S(=O)(=O)N2CCCCC2)s1)Nc1ccc(F)c(F)c1 | 1 | 10.0* | 8 | 6 | 20 | 36* | 13*
O=C(NCCCCCCNC(=O)OCc1ccccc1)OCc1ccccc1 | 0 | -6 | 0 | 0 | -5 | nt | nt
CCn1c(SCC(=O)N/N=C/C=C/c2ccccc2[N+](=O)[O-])nnc1-c1ccc(Cl)cc1 | nt | -3 | 0 | 0 | -3 | nt | nt
c1ccc(-c2nnc(-c3c[nH]c4ccccc34)nc2-c2ccccc2)cc1 | -1 | 8.7* | -9 | -11 | 16 | 14 | 8.8*
COC(=O)C1=C(C)N(Cc2ccccc2)C(=NCc2cccc(C(F)(F)F)c2)N[C@H]1c1cccc(C(F)(F)F)c1 | 0 | nt | nt | nt | nt | nt | nt
O=C(CSc1nnc(C2CC2)n1-c1ccccc1)N1CCCC1 | 0 | -6 | 3 | 0 | -15 | nt | nt
CC(C)C[C@H](CO)N(Cc1ccccc1)S(=O)(=O)N(Cc1ccccc1)[C@@H](CO)CC(C)C | 0 | 13* | 5 | 9 | -3 | 47* | 26*
CCOc1ccc(C(=O)c2nc3c(n2O)CCCC3)cc1 | -1 | 9.8* | 4 | 3 | 1 | 7 | 9.7*
CC#CC(=O)N1CCC(CCC(=O)N(C)Cc2ccccc2)CC1 | 0 | 0 | 5 | -6 | -8 | nt | nt
O=C(Nc1ccc2ccccc2c1)NC1CCCCN(Cc2cccc(Cl)c2)C1=O (stereo unspecified) | nt | 1 | 0 | 0 | 9 | nt | nt
Cc1ccccc1N1C(=O)C(Oc2ccc(Cl)cc2)C1CNCCCOC(C)C (stereo unspecified) | 0 | 0 | 5 | 2 | 9 | nt | nt
OC(c1cccc(Cl)c1)c1nc(/C=C/c2ccc(C(F)(F)F)cc2)cs1 (stereo unspecified) | 0 | 12* | -6 | -15 | 16 | 1 | 6
SMILES | Tb MetRS inh | ADAM17 inh | PLC-gamma1 inh | PLC-beta3 inh | ADAM10 inh | ADAM10 ctr | ADAM17 confirm
CCCCCC(=O)N1C[C@@H](n2cc(-c3ccc(F)cc3)nn2)[C@H](O)C[C@@H]1c1ccc(C)cc1 | -1 | 10* | 0 | 3 | 17 | 17 | 9.9*
O=C(NCc1ccc(Cl)c(Cl)c1)c1cc(C2CCCCN2C(=O)C2CCCCC2)on1 (stereo unspecified) | 0 | 10* | 9 | 0 | 17 | 8 | 8
COc1cc(OC)nc(Nc2nc(C(N)Cc3ccc(Cl)cc3)cs2)n1 (stereo unspecified) | 0 | -2 | 3 | 2 | -3 | nt | nt
COc1ccc(Cn2c(SC)nc3ccccc32)cc1[N+](=O)[O-] | 1 | 8.7* | 4 | 1 | 16 | 10 | 2
CCCCCC(=O)N1C[C@H](n2cc(COC(=O)c3ccccc3)nn2)[C@@H](O)C[C@@H]1c1ccc(C)cc1 | 0 | 9.8* | -2 | 0 | 16 | 33* | 17*
O=C(COC(=O)c1cc([N+](=O)[O-])ccc1N1CCOCC1)c1ccccc1Cl | 0 | 5 | 2 | -3 | 6 | nt | nt
CCC(=O)N(CCC(c1ccccc1)c1ccco1)Cc1cccs1 (stereo unspecified) | -1 | 9.8* | 5 | 3 | 3 | -2 | 1
COC(=O)C[C@@H]1CC[C@@H]2[C@@H](COc3ccc(NS(=O)(=O)c4ccc(F)cc4)cc3C(=O)N2C)O1 | nt | -1 | 1 | 0 | 5 | nt | nt
Cc1cn([C@H]2C[C@H](O)[C@@H](CNC(=O)[C@H](N)Cc3cn(COCc4ccccc4)cn3)O2)c(=O)[nH]c1=O | 0 | -2 | 1 | 1 | -3 | nt | nt
O=C(CNC(=O)c1ccccc1F)N/N=C/c1cc(Br)ccc1OCc1ccccc1 | 0 | 8.8* | 0 | -5 | 19 | 32* | 15*
Cc1ccccc1-c1cc2nc(Oc3ccc4c(c3)OCO4)n(C)c(=O)c2s1 | 0 | 0 | 2 | 1 | -5 | nt | nt
COC(=O)C(NC(=O)c1ccc(F)cc1)(Nc1ncc(S(=O)(=O)c2ccc([N+](=O)[O-])cc2)s1)C(F)(F)F (stereo unspecified) | 0 | 1 | 1 | 0 | -4 | nt | nt
NC(=O)CSc1ncc(-c2ccccc2)[nH]1 | -1 | -2 | 0 | 2 | 3 | nt | nt
Cc1cc(SCC(=O)Nc2cccc(S(N)(=O)=O)c2)c(C)cc1Br | -1 | 6 | 0 | 1 | 1 | nt | nt
COc1ccc(CCN2C(=O)CCC2(C)c2nnnn2-c2ccc3c(c2)OCCO3)cc1OC (stereo unspecified) | -1 | -5 | 0 | -3 | -16 | nt | nt
CCOCCn1c(COc2ccccc2)nc2ccccc21 | -1 | 9.4* | 3 | 4 | 3 | -9 | -3
COc1cc(/C=C2\SC(=S)N(NC(=O)c3ccccc3OC)C2=O)ccc1O | 0 | 11* | -10 | -19 | 19 | 23* | 11*
